Test [1] is described as follows: Cytotoxicity against human NTUB1 cells after 72 hrs by MTT assay. It is filed as functional, cell-based. The conditions noted are these: NTUB1, 72 h. A digest of the protocol: (§1)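 Cells grown in RPMI 1640 with 10% FBS, penicillin/streptomycin and 2 mM L-glutamine at 37 °C under 5% CO₂. Seeded 1800 cells/well, left overnight, then given graded compound concentrations for 72 h; compounds diluted from DMSO, 0.1% DMSO in medium and in controls. MTT 2 mg/mL in PBS for 3 h, formazan dissolved in DMSO, absorbance 540 nm. Viability given as % of control; IC50 by median-effect analysis, mean ± SD.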

The nature of test [2]: Cytotoxicity against human NTUB1 cells assessed as cell viability at >30 uM after 72 hrs by MTT assay. The class given is functional. In short, it runs like this:
as §1

The nature of test [3]: Induction of apoptosis in human NTUB1 cells assessed as accumulation at subG1 phase at 20 uM after 24 hrs using propidium iodide staining by flow cytometry. The class given is functional. A digest of the protocol:
(§2)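 NTUB1 cells plated at 8 × 10⁵ per 10 cm dish and exposed to compound for 24 or 48 h; untreated controls got medium alone. Cells trypsinized, PBS-washed and fixed overnight in ice-cold MeOH at −20 °C, then stained with 50 µg/mL propidium iodide plus RNase A. DNA content was read by flow cytometry, with apoptosis taken as sub-G1 accumulation. Three independent experiments.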

The nature of test [4]: Cell cycle arrest in human NTUB1 cells assessed as accumulation at G2/M phase at 40 uM after 24 hrs using propidium iodide staining by flow cytometry. The class given is functional, cell-based. In short, it runs like this: as §2
The nature of test [5]: Cell cycle arrest in human NTUB1 cells assessed as accumulation at G2/M phase at 20 uM after 24 hrs using propidium iodide staining by flow cytometry. It is filed as functional, cell-based. A digest of the protocol:
as §2

Another test concerns A549. Kind of test: Cytotoxicity against human A549 cells at 50 uM after 72 hrs by MTT assay. It is filed as functional, cell-based. A digest of the protocol: as §1
Test [6] in a line: Cell cycle arrest in human NTUB1 cells assessed as accumulation at G1 phase at 20 uM after 24 hrs using propidium iodide staining by flow cytometry. It is filed as functional, cell-based. A digest of the protocol: as §2
For another test, the system named is PC-3. As to the kind of experiment: Cytotoxicity against human PC3 cells at 50 uM after 72 hrs by MTT assay. It is filed as functional, cell-based. In short, it runs like this:
as §1

The nature of test [7]: Cell cycle arrest in human NTUB1 cells assessed as accumulation at G1 phase at 40 uM after 24 hrs using propidium iodide staining by flow cytometry. It is filed as functional, cell-based. In short, it runs like this:
as §2

A short description of test [8]: Induction of apoptosis in human NTUB1 cells assessed as accumulation at subG1 phase at 40 uM after 24 hrs using propidium iodide staining by flow cytometry. The class given is functional. A digest of the protocol: as §2
The nature of test [9]: Cell cycle arrest in human NTUB1 cells assessed as accumulation at S phase at 40 uM after 24 hrs using propidium iodide staining by flow cytometry. The class given is functional, cell-based. In short, it runs like this: as §2
A short description of test [10]: Cell cycle arrest in human NTUB1 cells assessed as accumulation at S phase at 20 uM after 24 hrs using propidium iodide staining by flow cytometry. The class given is functional, cell-based. A digest of the protocol: as §2
The next test has as its target Tubulin (Homo sapiens) (UniProt P68371+Q9H4B7+P0DPH7+P68366+Q13509+Q71U36+P04350+Q3ZCM7+P07437+P68363+Q9BQE3+Q6PEY2+Q13885+Q9BVA1+Q9BUF5). Kind of test: Inhibition of tubulin polymerization in human NTUB1 cells assessed as blockade of microtubule assembly at 10 nM by indirect immunofluorescence staining. It is filed as cell-based. In short, it runs like this: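 NTUB1 cells on coverslips were treated for 24 h, then fixed in 2% formaldehyde/PBS for 20 min and in cold methanol (−20 °C) for 3 min. Stained with anti-α-tubulin monoclonal antibody for 3 h at room temperature, then rhodamine-conjugated secondary antibody for 1 h in the dark. Mounted in 80% glycerol/PBS and examined by fluorescence microscopy.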

The source made the active and inactive calls. The calls are words filed in the database; no cut-off is given here.

In test [1], `CCOC(=O)[C@]12CC[C@@H](C)[C@H](C)[C@H]1C1=CC[C@@H]3[C@@]4(C)CC[C@H](O)C(C)(C)[C@@H]4CC[C@@]3(C)[C@]1(C)CC2` showed an IC50 of 13.5 µM.

In [1], `C[C@H]1[C@H](C)CC[C@]2(C(=O)OCCO)CC[C@]3(C)C(=CC[C@@H]4[C@@]5(C)CC[C@H](O)C(C)(C)[C@@H]5CC[C@]43C)[C@H]12` yielded an IC50 of 19.5 µM.

In turn, `CCCCCCOC(=O)[C@]12CC[C@@H](C)[C@H](C)[C@H]1C1=CC[C@@H]3[C@@]4(C)CC[C@H](O)C(C)(C)[C@@H]4CC[C@@]3(C)[C@]1(C)CC2` came in with an IC50 in test [1] of 26.2 µM.

As for `CCCCOC(=O)[C@]12CC[C@@H](C)[C@H](C)[C@H]1C1=CC[C@@H]3[C@@]4(C)CC[C@H](O)C(C)(C)[C@@H]4CC[C@@]3(C)[C@]1(C)CC2`, the IC50 in test [1] was determined as 15.6 µM.

For the compound `COC(=O)[C@]12CC[C@@H](C)[C@H](C)[C@H]1C1=CC[C@@H]3[C@@]4(C)CC[C@H](O)C(C)(C)[C@@H]4CC[C@@]3(C)[C@]1(C)CC2` [METHYL URSOLATE], the IC50 in [1] was 37.1 µM.

Take `C[C@H]1[C@H](C)CC[C@]2(C(=O)O)CC[C@]3(C)C(=CC[C@@H]4[C@@]5(C)CCC(=O)OC(C)(C)[C@@H]5CC[C@]43C)[C@H]12`: the IC50 in test [1] is > 30 µM. Moreover, the Activity in test [2] was found to be 63.91%.

Consider `CCC(=O)O[C@H]1CC[C@]2(C)[C@H]3CC=C4[C@@H]5[C@@H](C)[C@H](C)CC[C@]5(C(=O)O)CC[C@@]4(C)[C@]3(C)CC[C@H]2C1(C)C`, for which, in test [1], the IC50 is > 30 µM. The Activity in test [2] is reported as 72.53%.

Take `C/C=C/C(=O)O[C@H]1CC[C@]2(C)[C@H]3CC=C4[C@@H]5[C@@H](C)[C@H](C)CC[C@]5(C(=O)O)CC[C@@]4(C)[C@]3(C)CC[C@H]2C1(C)C`: the IC50 in [1] is 11.9 µM.

For `CCCOC(=O)[C@]12CC[C@@H](C)[C@H](C)[C@H]1C1=CC[C@@H]3[C@@]4(C)CC[C@H](O)C(C)(C)[C@@H]4CC[C@@]3(C)[C@]1(C)CC2`, the IC50 in [1] is 18.3 µM.

Consider `C[C@H]1[C@H](C)CC[C@]2(C(=O)O)CC[C@]3(C)C(=CC[C@@H]4[C@@](C)(CCC(=O)O)[C@H](C(C)(C)O)CC[C@]43C)[C@H]12`, for which the IC50 in test [1] is > 30 µM. In addition, the Activity in test [2] worked out at 56.04%.

In test [1], `CC(C)=CCOC(=O)[C@]12CC[C@@H](C)[C@H](C)[C@H]1C1=CC[C@@H]3[C@@]4(C)CC[C@H](O)C(C)(C)[C@@H]4CC[C@@]3(C)[C@]1(C)CC2` gave an IC50 of 10.9 µM.

For the compound `C[C@H]1[C@H](C)CC[C@]2(C(=O)OCC(=O)OC(C)(C)C)CC[C@]3(C)C(=CC[C@@H]4[C@@]5(C)CC[C@H](O)C(C)(C)[C@@H]5CC[C@]43C)[C@H]12`, the IC50 in test [1] is > 30 µM. Further, the Activity in [2] is recorded as 64.85%.

Regarding `C[C@H]1[C@H](C)CC[C@]2(C(=O)O)CC[C@]3(C)C(=CC[C@@H]4[C@@]5(C)CC[C@H](OC(=O)CCC(=O)O)C(C)(C)[C@@H]5CC[C@]43C)[C@H]12`, the Activity is 7.27% in test [3]; 7.36% in test [4]; 24.1% in test [5]; 13.1% in [6]; 18.9% in test [7]; 61.37% in test [8]. Besides, the Activity came out at 7.51% in test [9] and 18.5% in test [10]. Also, the result in the test with A549 and with PC-3 was Active. This compound also displayed an IC50 in test [1] of 8.65 µM.

As to `CC(C)CC(=O)O[C@H]1CC[C@]2(C)[C@H]3CC=C4[C@@H]5[C@@H](C)[C@H](C)CC[C@]5(C(=O)O)CC[C@@]4(C)[C@]3(C)CC[C@H]2C1(C)C`, in test [1], the IC50 was found to be 31 µM.

`COC(=O)[C@]12CC[C@@H](C)[C@H](C)[C@H]1C1=CC[C@@H]3[C@@]4(C)CCC(=O)C(C)(C)[C@@H]4CC[C@@]3(C)[C@]1(C)CC2` showed a half-maximal inhibitory concentration (IC50) in [1] of 29.6 µM.

`CC(=O)O[C@H]1C(=O)[C@@]2(C)[C@H]([C@H](OC(=O)c3ccccc3)[C@]3(O)C[C@H](OC(=O)[C@H](O)[C@@H](NC(=O)c4ccccc4)c4ccccc4)C(C)=C1C3(C)C)[C@]1(OC(C)=O)CO[C@@H]1C[C@@H]2O`: the result on Tubulin (Homo sapiens) was Active.

`CCCCCOC(=O)[C@]12CC[C@@H](C)[C@H](C)[C@H]1C1=CC[C@@H]3[C@@]4(C)CC[C@H](O)C(C)(C)[C@@H]4CC[C@@]3(C)[C@]1(C)CC2` registered an IC50 in test [1] of 27.8 µM.

On to `CCCC(=O)O[C@H]1CC[C@]2(C)[C@H]3CC=C4[C@@H]5[C@@H](C)[C@H](C)CC[C@]5(C(=O)O)CC[C@@]4(C)[C@]3(C)CC[C@H]2C1(C)C`, for which, in [1], the IC50 was > 30 µM. Besides, in test [2], the Activity was 76.47%.

Regarding `C[C@H]1[C@H](C)CC[C@]2(C(=O)O)CC[C@]3(C)C(=CC[C@@H]4[C@@]5(C)CC[C@H](O)C(C)(C)[C@@H]5CC[C@]43C)[C@H]12` [URSOLIC ACID], half-maximal inhibition in test [1] (IC50) was put at 29.4 µM.

In test [1], `C[C@H]1[C@H](C)CC[C@]2(C(=O)O)CC[C@]3(C)C(=CC[C@@H]4[C@@]5(C)CCC(=O)C(C)(C)[C@@H]5CC[C@]43C)[C@H]12` [URSONIC ACID] returned an IC50 of 21.4 µM.

In [1], `CC(=O)O[C@H]1CC[C@]2(C)[C@H]3CC=C4[C@@H]5[C@@H](C)[C@H](C)CC[C@]5(C(=O)O)CC[C@@]4(C)[C@]3(C)CC[C@H]2C1(C)C` [O-ACETYLURSOLIC ACID] displayed an IC50 of 14.3 µM.

Consider `C=C(C)[C@@H]1CC[C@]2(C)[C@H](CC=C3[C@@H]4[C@@H](C)[C@H](C)CC[C@]4(C(=O)OC)CC[C@]32C)[C@@]1(C)CCC(=O)OC`, for which 15.6 µM corresponded to half-maximal inhibition in test [1] (IC50).

Turning to `C=C(C)[C@@H]1CC[C@]2(C)[C@H](CC=C3[C@@H]4[C@@H](C)[C@H](C)CC[C@]4(C(=O)O)CC[C@]32C)[C@@]1(C)CCC(=O)OC`, in test [1], the IC50 was > 30 µM. For the same compound, the Activity in test [2] worked out at 62.77%.

For the origin of these results see ChEMBL document CHEMBL1152612, “Ursolic acid derivatives induce cell cycle arrest and apoptosis in NTUB1 cells associated with reactive oxygen species” (Bioorg Med Chem, 2009).
